# High-throughput results (PubChem BioAssay)
# In the library only some 1.7% were active in any assay of this set; here they are far more common.
# HNF4A DNA FP – change in binding of human HNF4A to DNA, primary screen, biochemical, fluorescence polarization, FITC-DNA; Hepatocyte nuclear factor 4-alpha (Homo sapiens), P41235; 1 h; activity change, % at 10 µM; hit rate 0.3% among 360,000; AID 1224865, 2016; in the data active means activity change above about 30%, passing the limit was not always enough
# Target sequence (P41235 whole entry, looked up): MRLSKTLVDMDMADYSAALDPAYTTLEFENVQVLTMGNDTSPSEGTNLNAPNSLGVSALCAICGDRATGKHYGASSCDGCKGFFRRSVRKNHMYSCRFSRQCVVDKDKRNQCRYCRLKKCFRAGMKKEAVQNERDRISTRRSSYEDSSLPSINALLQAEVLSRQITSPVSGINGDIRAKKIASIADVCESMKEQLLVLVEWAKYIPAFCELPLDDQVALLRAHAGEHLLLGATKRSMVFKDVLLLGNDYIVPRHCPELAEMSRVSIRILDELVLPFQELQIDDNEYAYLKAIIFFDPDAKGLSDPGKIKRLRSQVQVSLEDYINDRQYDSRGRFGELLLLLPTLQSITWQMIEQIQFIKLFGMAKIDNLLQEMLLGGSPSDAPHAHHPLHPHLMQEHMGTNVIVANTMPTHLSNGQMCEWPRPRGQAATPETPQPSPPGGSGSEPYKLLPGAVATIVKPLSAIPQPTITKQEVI
# CSN deneddyl inh – inhibitors of CSN-mediated cullin deneddylation, primary screen, biochemical, fluorescence polarization, uHTS; COP9 signalosome complex subunit 5 (Homo sapiens), Q92905; Purified CSN, SCF-Nedd8-OG deneddylation; inhibition, % at 12.5 µM; hit rate 0.38% among 360,000; AID 651999, 2013;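 active means pattern-corrected inhibition above about 35%, with an unprinted fluorescence ratio check between 0.5 and 1.5, limit read from the data, passing the limit was not always enough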;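 further: 0% = enzyme with substrate and 100% = substrate without enzyme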
#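 Assay system: purified human Csn5 enzyme expressed in HEK293T cells; Input: 0.24 nM Csn5 enzyme, final concentration; Reagent: 10 nM SCFSkp2-Nedd8OG; Compound dosing: 12.5 µM single point; Times: reaction 90 min, room temperature; Technique: fluorescence polarization readout.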
# IDE cell activ – human IDE activators in live cells, primary screen, fluorescence polarization, HEK cells, FAbeta-B substrate; FAbeta-B cleavage; 0% vehicle, 100% cell-free pure enzyme wells; hit rate 0.073% among 340,000; activation, % at 5.96 µM; AID 493087, 2011;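 active means activation above the mean of all tested compounds plus 3 SD, set per screening campaign, cut at about 17% in these data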
# IDE cell inh – human IDE inhibitors in live cells, primary screen, fluorescence polarization, HEK cells, FAbetaB substrate; Insulin-degrading enzyme (Homo sapiens), P14735; hit rate 0.41% among 320,000; inhibition, % at 5.59 µM; FAbetaB cleavage; AID 434962, 2010;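 active means percent inhibition above the average of all tested compounds plus 3 SD, set per screening campaign, cut at about 16% in these data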;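 further: IDE supplied by intact live HEK cells; FP after avidin binding of uncleaved biotin substrate so inhibition keeps polarization high; 0% = DMSO wells and 100% = 60 µM reference IDE inhibitor Ii1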
# TPT1 inhibitor – Candida albicans TPT1 enzyme inhibitors, primary screen, biochemical, fluorescence polarization; AID 1962, 2009; recombinant caTPT1, FP RNA substrate dephosphorylation; hit rate 0.81% among 300,000; inhibition, % at 5 µM; tRNA 2'-phosphotransferase TPT1 (Candida albicans SC5314);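 active means inhibition above the mean of all tested compounds plus 3 SD, set per screening campaign, cut at about 24% in these data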;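 further: plate controls were DMSO alone for no effect and ferristatin control at 100 nM for full effect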
# Rpn11 block – Rpn11 (PSMD14) deubiquitinase inhibitors, primary screen, biochemical, fluorescence polarization, uHTS | inhibition, % at 20 µM | human 26S proteasome, Ub4-pepOG fluorescence polarization; 20S core pre-blocked with epoxomicin | hit rate 0.59% among 360,000 | 26S proteasome non-ATPase regulatory subunit 14 (Homo sapiens), O00487 | AID 588493, 2011;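 active means inhibition at 20 µM, scaled to each plate's controls, above about 33%, limit read from the data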
# IDE cell inh cf – human IDE inhibitors in live cells, confirmation, fluorescence polarization, HEK cells, FAbetaB substrate; inhibition, % at 5.59 µM; AID 435028, 2010; FAbetaB cleavage; shares compounds with IDE cell inh; hit rate 51% among 1,200;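 active means mean inhibition across triplicate wells above the cutoff set by the earlier primary insulin-degrading enzyme screen, cut at about 16% in these data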;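 further: 0% = DMSO wells and 100% = 60 µM reference IDE inhibitor Ii1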
# HEK cytotox – cytotoxicity in HEK cells, cytotoxicity control for IDE inhibitor project, cell-based, luminescence | shares compounds with IDE cell inh | HEK293 cytotoxicity, ATP luminescence | inhibition, % at 5.59 µM | hit rate 28% among 1,200 | AID 449730, 2010; in the data active means inhibition above about 22%;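 further: 0% = vehicle wells and 100% = reference cytotoxic drug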
# FP fluor counter – fluorescent or optically active artefacts, dose response, artefact control for IDE inhibitor project, biochemical, fluorescence polarization | shares compounds with IDE cell inh | FP counterscreen for fluorescent artifacts, IDE probe project | IC50, µM | 30 tested, under 10 active | AID 588718, 2011; call rule not given here
# An asterisk follows results filed as active; nt = not tested or not shown.
SMILES,HNF4A DNA FP,CSN deneddyl inh,IDE cell activ,IDE cell inh,TPT1 inhibitor,Rpn11 block,IDE cell inh cf,HEK cytotox,others
COCCNC(=S)N1CCN(c2nc(-c3ccc(Cl)cc3)cs2)CC1,5,2,-18,17*,1,12,11,15,
C1=C(CCNc2ncnc3c2[nH]c2ccccc23)CCCC1,5,9,-35,35*,4,6,13,87*,
Cc1cccc(S(=O)(=O)c2c(N)n(/N=C/c3ccco3)c3nc4ccccc4nc23)c1,8,23,5,-2,9,34,nt,nt,
Cc1cccc(N2CCN(C(=O)c3cccc(N4CCCC4=O)c3)CC2)c1C,-3,3,-18,19*,-2,5,12,12,
CCN(CC)S(=O)(=O)c1cccc(C(=O)N/N=C/c2ccc(O)c(O)c2O)c1,3,-12,-21,6,10,5,nt,nt,
CN(C)S(=O)(=O)c1ccc(NC(=O)CSc2ncnc3ccccc23)cc1,-3,2,-8,19*,-2,-2,1,11,
CC(=O)c1ccc(NCC(=O)N2CCN(c3ccccc3)CC2)cc1,-1,6,-17,21*,3,18,7,9,
Cc1c(CCC(=O)NCCCn2ccnc2)c(=O)oc2cc3oc4c(c3cc12)CCCC4,11,1,-50,56*,0,2,33*,22,FP fluor counter=>55
CN1CCN(c2ncnc3c2[nH]c2ccc(F)cc23)CC1,-2,-2,-14,23*,-4,0,10,12,
O=c1c2c([N+](=O)[O-])cc([N+](=O)[O-])cc2sn1Cc1ccccc1,-2,-2,-32,84*,-1,9,24*,92*,
COc1ccc(Cl)cc1NC(=O)CSc1nnc(CN2CCOCC2)n1-c1ccc(Cl)cc1,1,10,-10,18*,-1,4,4,16,
CCCc1cc(C(=O)N2CCN(c3ccc(C(F)(F)F)cn3)CC2)sc1C,-2,-2,-29,16*,0,-2,4,16,
Cc1cccc2sc(N(CCCN(C)C)C(=O)COc3ccc(Cl)cc3)nc12,1,4,16,6,-3,-13,nt,nt,
O=C(COC(=O)c1cccnc1Cl)NC1CCCc2ccccc21 (stereo not given),2,0,4,-5,nt,-7,nt,nt,
O=C(Nc1ccccc1)Nc1ccc(F)cc1F,-3,1,0,6,1,-8,nt,nt,
Cc1cc(N2CCN(c3nc4ccccc4s3)CC2)n2ncnc2n1,6,2,-25,17*,2,-14,6,75*,
Cc1cccc(C(=O)Nc2ccc(C(=O)/C=C/c3cccnc3)cc2)c1,-1,23,-37,20*,-3,8,10,71*,
O=C(Nc1ccc(Cl)cc1)N1CCN(c2ccc3nnc(-c4ccc(F)cc4)n3n2)CC1,-5,5,-29,22*,0,14,13,11,
Cc1cccc(C(=O)Nc2cccc(-c3ccc4nncn4n3)c2)c1,-1,2,-29,20*,0,-1,12,17,
COc1ccc(-c2nc(C(=O)Nc3cccc(C(F)(F)F)c3)cs2)cc1,nt,nt,nt,nt,nt,nt,nt,nt,FP fluor counter=>55
COc1cc(/C=C(\C#N)c2ccccn2)ccc1OCc1ccccc1Cl,2,-2,-3,-3,1,-2,nt,nt,
O=C(O)c1cc(-c2ccc(/C=C3\NC(=O)N(c4ccccc4)C3=O)o2)ccc1Cl,-18,24,5,5,-4,-3,nt,nt,
COc1c(/C=N/NC(N)=S)c(C)nn1-c1ccccc1,0,4,-10,22*,-6,1,3,11,
O=C(Nc1ccc(N2CCOCC2)c(Cl)c1)c1ccc(Cl)cc1,6,-5,-5,18*,-1,1,4,21,
Cc1cc(/C=C\c2ccc3cc(N(C)C)ccc3[n+]2C)c(C)n1-c1ccccc1,28,80,-44,26*,-18,82*,85*,117*,
SMILES,HNF4A DNA FP,CSN deneddyl inh,IDE cell activ,IDE cell inh,TPT1 inhibitor,Rpn11 block,IDE cell inh cf,HEK cytotox,others
CC1(C(=O)NS(=O)(=O)Cc2ccccc2)CCN1C(=O)Cc1ccccc1Cl (stereo not given),-1,1,nt,nt,nt,-5,nt,nt,
COc1cc(C)ccc1S(=O)(=O)NC(=O)C1(C)CCN1C(=O)c1ccc(C2CCCCC2)cc1 (stereo not given),2,2,nt,nt,nt,-3,nt,nt,
COc1ccc(CC(=O)Nc2ccc(-c3cn4cccc(C)c4n3)cc2)cc1OC,3,-4,6,6,1,-2,nt,nt,
N=c1oc2c3c4c(cc2cc1C(=O)Nc1ccccc1)CCCN4CCC3,-53,-70,-30,51*,-24,-142,26*,21,
COc1ccc(C(=O)N2CCN(C(=O)C3COc4ccccc4O3)CC2)cc1OC (stereo not given),-1,2,-19,17*,-1,-2,16*,5,FP fluor counter=>55
Cc1snc(SCc2ccc(F)cc2)c1C#N,-3,4,-1,6,-2,1,nt,nt,
O=C(c1cc([N+](=O)[O-])ccc1N1CCOCC1)N1CCCCC1,6,4,1,-4,-3,7,nt,nt,
C=CCN1C(=O)C(=Cc2ccc3c(c2)CCC3)SC1=S,2,5,nt,nt,nt,21,nt,nt,
CN(CCc1ccccc1)C(=O)c1cccc(NC(=O)Cc2cccc(NC(=O)C3CCCN(C(=O)C4CCCC4)C3)c2)c1 (stereo not given),0,1,5,nt,nt,2,nt,nt,
Fc1ccc2[nH]c3c(N4CCc5ccccc5C4)ncnc3c2c1,0,0,nt,29*,-4,4,12,77*,
C[C@@H]1CN([C@H](C)CO)C(=O)c2cc(C3=CCCCC3)cnc2O[C@@H]1CN(C)Cc1ccccc1C(=O)O,0,-1,nt,nt,nt,2,nt,nt,
